Laboratory results as given in ChEMBL document CHEMBL1135117, “Identification of potent and selective oxytocin antagonists. Part 2: further investigation of benzofuran derivatives” (Bioorg Med Chem Lett, 2002).

Tests used:
Oxytocin receptor [1] = molecular target: T1, Oxytocin receptor (Homo sapiens, UniProt P30559); assay: Displacement of 3[H]oxytocin from human oxytocin receptor
T1 sequence (P30559 whole entry): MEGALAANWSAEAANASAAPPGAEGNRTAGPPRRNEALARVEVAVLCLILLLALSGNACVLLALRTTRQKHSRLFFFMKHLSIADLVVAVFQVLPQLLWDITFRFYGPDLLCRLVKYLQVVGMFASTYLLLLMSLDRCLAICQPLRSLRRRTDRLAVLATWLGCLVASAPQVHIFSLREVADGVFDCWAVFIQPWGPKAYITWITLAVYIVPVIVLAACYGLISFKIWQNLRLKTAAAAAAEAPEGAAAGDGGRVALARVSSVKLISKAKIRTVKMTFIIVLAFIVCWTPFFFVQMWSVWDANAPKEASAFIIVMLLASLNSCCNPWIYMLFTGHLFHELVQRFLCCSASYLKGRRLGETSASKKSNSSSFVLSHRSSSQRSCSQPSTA

[2] = Compound was tested for lipophilicity; format: physicochemical; conditions: octanol/water
[3] = Compound was tested for plasma clearance in rat; format: ADME, organism-based
[4] = Compound was tested for its half life in dog; format: ADME, organism-based, Canis lupus familiaris; conditions: in vivo
[5] = molecular target: T2, Oxytocin receptor (Homo sapiens) (UniProt P30559); assay: Tested for ratio of displacement of 3H oxytocin from human OT in presence and absence of 50 mg/mL human serum albumin
T2 sequence (whole entry): T1 sequence (P30559 whole entry)
In short: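 Displacement of [3H]oxytocin from human OT receptor, with IC50 measured with and without 50 mg/mL human serum albumin. The radioligand was made up in buffer containing 100 mg/mL HSA, a pre-dilution level. The value is the ratio of the IC50 with HSA to the IC50 without HSA.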

Rattus norvegicus = species: Rattus norvegicus; assay: Serum concentration for 50% inhibition of uterine contractility response to oxytocin in rat; format: functional, organism-based
In short: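 Adult female AHA rats pre-treated 18 h with diethylstilboestrol (250 µg/kg ip, corn oil), anaesthetised with pentobarbitone (60 mg/kg ip); uterine tension ~2 g. OT 0.3 µg/kg iv given 3–180 min after a single iv bolus of antagonist (DMSO/PEG200/water 20:50:30). Response = 10-min area under the contraction–time curve. Plasma drug measured by mass spectrometry in serial blood samples.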

[6] = Tested for plasma clearance in dog; format: ADME, organism-based, Canis lupus familiaris
Vasopressin V1a receptor = Vasopressin V1a receptor (Homo sapiens, UniProt P37288); assay: Compound was tested for its ability to displace vasopressin from human Vasopressin V1a receptor
Albumin = Albumin (Homo sapiens, UniProt P02768); assay: Compound was tested for Serum albumin binding
[7] = Bioavailability in dog; format: ADME, organism-based, Canis lupus familiaris; conditions: in vivo
Oxytocin receptor [8] = molecular target: T3, Oxytocin receptor (Rattus norvegicus, UniProt P70536); assay: Compound was tested for displacement of 3[H] oxytocin from rat OT receptor (in vitro)
T3 sequence (P70536 whole entry): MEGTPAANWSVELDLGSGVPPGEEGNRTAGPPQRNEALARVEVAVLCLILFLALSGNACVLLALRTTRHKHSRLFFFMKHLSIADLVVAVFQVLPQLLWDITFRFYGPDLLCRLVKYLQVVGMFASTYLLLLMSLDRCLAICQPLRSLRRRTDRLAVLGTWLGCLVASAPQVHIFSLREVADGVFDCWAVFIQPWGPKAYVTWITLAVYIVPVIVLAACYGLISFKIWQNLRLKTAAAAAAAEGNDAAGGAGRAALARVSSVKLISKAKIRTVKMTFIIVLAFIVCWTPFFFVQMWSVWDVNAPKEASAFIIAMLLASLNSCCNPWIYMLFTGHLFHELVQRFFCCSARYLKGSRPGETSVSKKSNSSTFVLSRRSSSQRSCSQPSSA
In short: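 Myometrium from rats that littered within 2 h, homogenised in sucrose buffer; membrane fraction pelleted at 48,000g, 4 °C. Filtration binding with [3H]oxytocin at 1 nM in 50 mM HEPES, 10 mM MgCl2, pH 7.4, plus competing ligand. Incubation 1 h at room temperature, then GF/C filtration, ice-cold buffer washes, scintillation counting of bound label.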

[9] = Compound was tested for its half life in rat; format: ADME, organism-based; conditions: in vivo
[10] = Bioavailability in rat; format: ADME, organism-based; conditions: in vivo
[11] = Compound was tested for plasma clearance in dog; format: ADME, organism-based, Canis lupus familiaris
[12] = Compound was tested for its lipophilicity; format: physicochemical; conditions: octanol/water
[13] = Tested for the pharmacokinetic parameter in rat and expressed as area under curve; format: ADME, organism-based; design: concentration or dose not given beside the values; conditions: in vivo

Vasopressin V1a receptor, sequence (P37288 whole entry): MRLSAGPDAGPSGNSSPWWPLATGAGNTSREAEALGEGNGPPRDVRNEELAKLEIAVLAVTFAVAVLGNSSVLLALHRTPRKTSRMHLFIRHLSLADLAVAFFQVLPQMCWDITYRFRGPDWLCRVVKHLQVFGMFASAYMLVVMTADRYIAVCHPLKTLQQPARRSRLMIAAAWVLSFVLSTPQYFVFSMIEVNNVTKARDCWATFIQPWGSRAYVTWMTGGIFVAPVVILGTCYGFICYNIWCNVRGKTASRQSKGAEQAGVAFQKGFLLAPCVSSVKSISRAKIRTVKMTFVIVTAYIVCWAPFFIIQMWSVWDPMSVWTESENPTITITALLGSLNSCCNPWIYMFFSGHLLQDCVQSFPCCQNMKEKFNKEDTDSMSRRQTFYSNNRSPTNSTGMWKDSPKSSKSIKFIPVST
Albumin, sequence (P02768 whole entry): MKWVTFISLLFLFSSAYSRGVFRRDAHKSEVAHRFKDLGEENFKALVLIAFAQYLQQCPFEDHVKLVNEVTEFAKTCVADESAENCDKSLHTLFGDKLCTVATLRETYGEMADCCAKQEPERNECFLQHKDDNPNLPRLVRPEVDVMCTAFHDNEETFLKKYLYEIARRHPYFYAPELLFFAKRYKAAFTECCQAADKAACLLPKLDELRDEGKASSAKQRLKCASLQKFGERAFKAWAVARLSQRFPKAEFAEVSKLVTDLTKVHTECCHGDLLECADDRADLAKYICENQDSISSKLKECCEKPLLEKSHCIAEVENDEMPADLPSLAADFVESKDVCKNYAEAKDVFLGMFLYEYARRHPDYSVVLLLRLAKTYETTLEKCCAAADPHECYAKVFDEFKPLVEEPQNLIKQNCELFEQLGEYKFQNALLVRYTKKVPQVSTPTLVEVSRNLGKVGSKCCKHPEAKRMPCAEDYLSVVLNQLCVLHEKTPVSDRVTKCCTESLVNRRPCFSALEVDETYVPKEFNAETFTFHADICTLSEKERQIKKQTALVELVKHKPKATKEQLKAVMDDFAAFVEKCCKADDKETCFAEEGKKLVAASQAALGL

| SMILES | Ki (Oxytocin receptor [1]) | clearance [3] | half-life [4] | Binding (Albumin) | half-life [9] | bioavailability [10] | clearance [11] | other results |
| --- | --- | --- | --- | --- | --- | --- | --- | --- |
| O=C(Cn1cc(C(F)(F)F)ccc1=O)NCc1cc2ccc(C(=O)N3CCC(N4C(=O)OCc5ccccc54)CC3)cc2o1 | 100 nM | – | – | – | – | – | – | – |
| O=C(Cn1cc(C(F)(F)F)ccc1=O)NCc1cc2cc(C(=O)N3CCC(N4C(=O)OCc5ccccc54)CC3)ccc2o1 | 2 nM | 10 mL/min/kg | 1.5 h | 96.2% | 1 h | 16% | – | logD [2]: 2.16; HSA shift [5]: 46; IC50 (Rattus norvegicus): 20 nM; clearance [6]: 8 mL/min/kg; Ki (Vasopressin V1a receptor): 1260 nM; bioavailability [7]: 51%; IC50 (Oxytocin receptor [8]): 3040 nM |
| COc1cc(OC2CCN(C(C)=O)CC2)ccc1C(=O)N1CCC(N2C(=O)OCc3ccccc32)CC1 | 6.31 nM | 51 mL/min/kg | 1.1 h | 83.7% | 1.1 h | 55% | 13 mL/min/kg | IC50 (Rattus norvegicus): 25 nM; Ki (Vasopressin V1a receptor): > 2000 nM; logD [12]: 1.66; bioavailability [7]: 29% |
| O=C(Cn1cc(C(F)(F)F)ccc1=O)NCc1cc2cc(C(=O)N3CCC(N4C(=O)OCc5cccc(F)c54)CC3)ccc2o1 | 7.94 nM | 11 mL/min/kg | – | – | 1.2 h | 67% | – | – |
| O=C(Cn1cc(C(F)(F)F)ccc1=O)NCc1cc2cc(C(=O)N3CCC(N4C(=O)OCc5ccc(F)cc54)CC3)ccc2o1 | 6.31 nM | – | – | – | – | – | – | – |
| O=C(c1ccc2oc(-c3cncc(Cn4cc(C(F)(F)F)ccc4=O)c3)cc2c1)N1CCC(N2C(=O)OCc3ccccc32)CC1 | 63.1 nM | 7 mL/min/kg | – | 96% | 1.4 h | 41% | – | HSA shift [5]: 17; AUC [13]: 5400 ng·h/mL |
| O=C(Cn1ccc2ccccc2c1=O)NCc1cc2cc(C(=O)N3CCC(N4C(=O)OCc5ccccc54)CC3)ccc2o1 | 6.31 nM | 10 mL/min/kg | 1.1 h | – | 0.8 h | 17% | 6 mL/min/kg | – |
| Cn1c(CNC(=O)Cn2cc(C(F)(F)F)ccc2=O)cc2ccc(C(=O)N3CCC(N4C(=O)OCc5ccccc54)CC3)cc21 | 50.1 nM | – | – | – | – | – | – | – |
| O=C(Cn1cc(C(F)(F)F)ccc1=O)NCc1nc2cc(C(=O)N3CCC(N4C(=O)OCc5ccccc54)CC3)ccc2s1 | 79.4 nM | – | – | – | – | – | – | – |
| O=C(c1ccc2oc(CN3CCCC[C@H]3Cn3cc(C(F)(F)F)ccc3=O)cc2c1)N1CCC(N2C(=O)OCc3ccccc32)CC1 | 10 nM | – | – | 98% | – | – | – | HSA shift [5]: 90 |
| O=C(c1ccc2oc(-c3cc(Cn4cc(C(F)(F)F)ccc4=O)ccn3)cc2c1)N1CCC(N2C(=O)OCc3ccccc32)CC1 | > 3160 nM | – | – | 96% | – | – | – | – |
| O=C(Cn1cc(C(F)(F)F)ccc1=O)NCc1nc2ccc(C(=O)N3CCC(N4C(=O)OCc5ccccc54)CC3)cc2s1 | 10 nM | – | – | – | – | – | – | – |
| O=C(Cn1ccc(N2CCOCC2)nc1=O)NCc1cc2cc(C(=O)N3CCC(N4C(=O)OCc5ccccc54)CC3)ccc2o1 | 0.501 nM | 17 mL/min/kg | 1.2 h | – | 0.8 h | < 1% | 11 mL/min/kg | bioavailability [7]: 2% |
| O=C(Cn1cc(C(F)(F)F)ccc1=O)NCc1cc2cc(C(=O)N3CCC(N4C(=O)CCc5ccccc54)CC3)ccc2o1 | 25.1 nM | 13 mL/min/kg | – | – | 1.1 h | 44% | – | – |
| O=C(Cn1cnc(C(F)(F)F)cc1=O)NCc1cc2cc(C(=O)N3CCC(N4C(=O)OCc5ccccc54)CC3)ccc2o1 | 3.98 nM | 20 mL/min/kg | 1.6 h | – | 0.8 h | 14% | 6 mL/min/kg | Ki (Vasopressin V1a receptor): 3980 nM; bioavailability [7]: 34% |
| O=C(Cn1ccc(-c2ccccc2)nc1=O)NCc1cc2cc(C(=O)N3CCC(N4C(=O)OCc5ccccc54)CC3)ccc2o1 | 1 nM | – | 1.3 h | – | – | – | 9 mL/min/kg | – |
| O=C(c1ccc2oc(CN3CCC[C@@H](n4cc(C(F)(F)F)ccc4=O)C3)cc2c1)N1CCC(N2C(=O)OCc3ccccc32)CC1 | 25.1 nM | 28 mL/min/kg | – | 96% | 0.6 h | – | – | HSA shift [5]: 222; AUC [13]: 150 ng·h/mL; bioavailability [7]: 2% |
| COc1cccn(CC(=O)NCc2cc3cc(C(=O)N4CCC(N5C(=O)OCc6ccccc65)CC4)ccc3o2)c1=O | 2.51 nM | 22 mL/min/kg | 1.1 h | – | 1.2 h | 3% | 19 mL/min/kg | Ki (Vasopressin V1a receptor): 1580 nM; bioavailability [7]: 68% |
| O=C(Cn1ccccc1=O)NCc1cc2cc(C(=O)N3CCC(N4C(=O)OCc5ccccc54)CC3)ccc2o1 | 6.31 nM | – | 0.5 h | – | – | – | 34 mL/min/kg | – |
| O=C(Cn1cc(C(F)(F)F)ccc1=O)NCc1cc2cc(C(=O)N3CCC(N4C(=O)OCc5c(F)cccc54)CC3)ccc2o1 | 100 nM | – | – | – | – | – | – | – |
| O=C(c1ccc2oc(-c3cccc(Cn4cc(C(F)(F)F)ccc4=O)c3)cc2c1)N1CCC(N2C(=O)OCc3ccccc32)CC1 | 794 nM | 7 mL/min/kg | – | 98% | 2.2 h | > 45% | – | AUC [13]: 5700 ng·h/mL |
| O=C(c1ccc2oc(-c3cccc(Cn4cc(C(F)(F)F)ccc4=O)n3)cc2c1)N1CCC(N2C(=O)OCc3ccccc32)CC1 | 10 nM | 12 mL/min/kg | – | 98% | 1.2 h | 22% | – | HSA shift [5]: 87; AUC [13]: 1500 ng·h/mL |
| O=C(Cn1cc(C(F)(F)F)ccc1=O)NCc1cc2cc(C(=O)N3CCC(N4C(=O)OCc5ccccc54)CC3)c(F)cc2o1 | 7.94 nM | 21 mL/min/kg | – | – | 1.3 h | 15% | – | – |
| O=C(Cn1cc(C(F)(F)F)ccc1=O)NCc1cc2cc(C(=O)N3CCC(N4C(=O)OCc5ccc(Cl)cc54)CC3)ccc2o1 | 3.16 nM | 21 mL/min/kg | – | – | 1 h | 35% | – | – |
| O=C(Cn1cc(C(F)(F)F)ccc1=O)NCc1cc2cc(C(=O)N3CCC(N4C(=O)OCc5cc(F)ccc54)CC3)ccc2o1 | 6.31 nM | 17 mL/min/kg | – | – | 0.9 h | 18% | – | – |
| Cn1ncc2c(=O)n(CC(=O)NCc3cc4cc(C(=O)N5CCC(N6C(=O)OCc7ccccc76)CC5)ccc4o3)cnc21 | 1.26 nM | – | 1 h | – | – | – | 11 mL/min/kg | bioavailability [7]: 36% |
